Columns and labels:
CAL-27 [1] = assay: Potentiation of 0.316 uM cisplatin-induced cytotoxicity against human CAL27 cells assessed as decrease in cell viability measuring combination index at 2000 uM preincubated for 48 hrs followed by cisplatin treatment measured after 72 hrs by MTT assay; type: functional; settings: in the assay text read “at 2000 nM” for “at 2000 uM”
Procedure, shortened: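 Cal27 and cisplatin-resistant Cal27CisR cells were preincubated with the HDAC inhibitor for 48 h, then given cisplatin in combination. Viability was read by MTT after 72 h. The combination index was computed by the Chou–Talalay method: CI > 1 is antagonism, CI = 1 is additive, and CI < 0.9 is synergism. Points with fraction affected below 0.20 were flagged.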

CAL-27 [2] = assay: Potentiation of 2 uM cisplatin-induced cytotoxicity against human CAL27 cells assessed as decrease in cell viability by measuring combination index at 2000 uM preincubated for 48 hrs followed by cisplatin treatment measured after 72 hrs by MTT assay; type: functional; settings: in the assay text read “at 2000 nM” for “at 2000 uM”
Procedure, shortened: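 HDAC inhibitor was added 48 h before cisplatin, then cells were exposed to cisplatin for 72 h and viability was read by MTT assay. Combination index was computed by the Chou–Talalay method: CI > 1 is antagonism, CI = 1 additive, CI < 0.9 synergism. Points with fraction affected below 0.20 were flagged.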

[3] = molecular target: Histone deacetylase 1/6 (Homo sapiens) (UniProt Q13547+Q9UBN7); assay: Inhibition of HDAC1/HDAC6 in human Cal27CisR cells assessed as potentiation of 20 uM cisplatin-induced cytotoxicity by measuring combination index at 2000 nM preincubated for 48 hrs followed by cisplatin treatment measured after 72 hrs by MTT assay
Histone deacetylase 1/6 (Homo sapiens), sequence (Q13547 whole entry, looked up): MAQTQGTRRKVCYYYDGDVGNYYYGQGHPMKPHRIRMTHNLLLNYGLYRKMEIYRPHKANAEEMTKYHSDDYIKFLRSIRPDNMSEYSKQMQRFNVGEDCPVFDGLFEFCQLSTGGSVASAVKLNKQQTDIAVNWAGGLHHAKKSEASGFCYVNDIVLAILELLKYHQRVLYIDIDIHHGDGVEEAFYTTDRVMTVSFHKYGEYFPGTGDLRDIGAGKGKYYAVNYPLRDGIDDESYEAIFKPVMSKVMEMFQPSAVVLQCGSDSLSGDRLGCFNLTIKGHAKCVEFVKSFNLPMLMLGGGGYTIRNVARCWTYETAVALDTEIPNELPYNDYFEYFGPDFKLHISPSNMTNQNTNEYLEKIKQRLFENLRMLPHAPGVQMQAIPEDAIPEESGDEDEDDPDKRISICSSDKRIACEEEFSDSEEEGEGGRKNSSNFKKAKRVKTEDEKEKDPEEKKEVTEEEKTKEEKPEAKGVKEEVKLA
Histone deacetylase 1/6 (Homo sapiens), sequence (Q9UBN7 whole entry, looked up): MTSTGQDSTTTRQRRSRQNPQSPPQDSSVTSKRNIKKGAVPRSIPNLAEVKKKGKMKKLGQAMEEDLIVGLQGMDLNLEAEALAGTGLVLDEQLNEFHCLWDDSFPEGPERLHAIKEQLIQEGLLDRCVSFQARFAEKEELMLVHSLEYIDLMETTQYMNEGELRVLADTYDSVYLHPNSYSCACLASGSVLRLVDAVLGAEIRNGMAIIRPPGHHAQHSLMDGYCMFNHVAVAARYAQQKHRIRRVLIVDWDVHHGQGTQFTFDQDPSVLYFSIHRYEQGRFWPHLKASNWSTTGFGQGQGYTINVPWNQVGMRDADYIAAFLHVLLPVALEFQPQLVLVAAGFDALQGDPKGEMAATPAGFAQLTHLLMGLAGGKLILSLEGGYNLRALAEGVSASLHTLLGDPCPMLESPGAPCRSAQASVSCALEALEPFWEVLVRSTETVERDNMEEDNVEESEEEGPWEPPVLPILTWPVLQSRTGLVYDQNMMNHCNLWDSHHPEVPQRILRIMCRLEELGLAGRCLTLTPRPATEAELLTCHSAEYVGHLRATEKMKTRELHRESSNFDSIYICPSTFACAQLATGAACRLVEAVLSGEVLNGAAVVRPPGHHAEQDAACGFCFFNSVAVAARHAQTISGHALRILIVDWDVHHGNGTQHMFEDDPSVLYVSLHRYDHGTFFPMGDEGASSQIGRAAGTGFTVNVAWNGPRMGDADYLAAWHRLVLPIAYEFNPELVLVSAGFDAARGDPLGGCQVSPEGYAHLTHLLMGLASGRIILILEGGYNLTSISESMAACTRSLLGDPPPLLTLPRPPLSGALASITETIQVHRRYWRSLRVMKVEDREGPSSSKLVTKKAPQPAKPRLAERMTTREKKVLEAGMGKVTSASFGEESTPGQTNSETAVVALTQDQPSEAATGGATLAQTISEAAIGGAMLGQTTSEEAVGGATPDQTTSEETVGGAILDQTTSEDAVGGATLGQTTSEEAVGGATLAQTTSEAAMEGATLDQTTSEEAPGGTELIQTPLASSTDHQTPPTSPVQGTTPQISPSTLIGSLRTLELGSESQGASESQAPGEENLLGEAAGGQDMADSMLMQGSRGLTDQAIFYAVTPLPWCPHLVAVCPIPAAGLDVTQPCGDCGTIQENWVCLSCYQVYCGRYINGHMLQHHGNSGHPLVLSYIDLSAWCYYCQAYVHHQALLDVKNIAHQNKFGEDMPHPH

SMILES: COc1cc(NC(=O)NOCCCCCC(=O)NO)c2ncccc2c1
- CI (CAL-27 [1]): 0.92
- CI (CAL-27 [2]): 0.7
- CI [3]: 0.68

Reference: ChEMBL document CHEMBL4014350, “Alkoxyurea-Based Histone Deacetylase Inhibitors Increase Cisplatin Potency in Chemoresistant Cancer Cell Lines” (J Med Chem, 2017)
